Screens as filed in PubChem BioAssay.
MrgX1 antag – antagonists of human MrgX1 receptor, primary screen, HEK293 cells, Fluo-4 calcium flux; AID 588676, 2011; 1.3% of 310,000 active; BAM8-22 antagonism; active compounds read low; B-score at 10 µM;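 active means calcium-response B-score plate-corrected more than 3 library SD below zero, starting fluorescence within 5 deviations, no agonist response on first addition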;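 further: peak minus trough fluorescence over baseline after final BAM8-22 challenge near maximal dose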
KCC2 mod – KCC2 cotransporter modulators, thallium flux, primary screen, cell-based, HEK293 KCC2, FluoZin-2 fluorescence, MLSMR; Solute carrier family 12 member 5 (Homo sapiens), Q9H2X9; KCC2 cells, thallium flux FluoZin-2 fluorescence; B-score of Tl+ flux slope (higher = more flux/activation; lower = inhibition) at 10 µM; 2.2% of 190,000 active; AID 1456, 2008;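 active means thallium flux slope and its plate-corrected score both differing from the plate sample mean at a set confidence after two filtering rounds, in either direction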;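 further: slope of fluorescence scaled to starting intensity during 10 to 20 s after thallium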
RGS4 inh – RGS4 inhibitors, primary screen, cell-based, HEK293 M3R inducible RGS4, calcium flux; 0.45% of 310,000 active; B-score at 10 µM; Regulator of G-protein signaling 4 (Homo sapiens), P49798; AID 463165, 2010; Fluo-4 calcium flux; active compounds read high; triggered by carbachol at its EC20;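 active means B-score, a plate-corrected calcium signal, over three deviations above library mean, with baseline fluorescence within five deviations of library mean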;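 further: RGS4 expression induced by doxycycline in cells with stable M3 receptor; B-score is computed from the integrated fluorescence ratio over baseline after carbachol; higher B-score means a larger calcium signal and so more RGS4 inhibition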
MrgX1 agonist – agonists of human MrgX1 receptor, primary screen, HEK293 cells, Fluo-4 calcium flux; Mas-related G-protein coupled receptor member X1 (Homo sapiens), Q96LB2; Fluo-4 calcium fluorescence, agonist mode; active compounds read high; B-score at 10 µM; 0.44% of 310,000 active; AID 588627, 2011;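 active means calcium response B-score plate-corrected fluorescence ratio at least 3 library SD, with starting fluorescence B-score inside 5 SD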
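Test system: HEK293 cells stably expressing human MrgX1 receptor; amount: 15,000 cells per well; doses: compound delivered in addition one of three; times: overnight plating before 1 h dye loading; detection: Fluo-4 NW calcium-flux fluorescence, kinetic read; read-out basis: B-scored fluorescence response ratio; controls: positive and negative controls per plate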
MrgX1 PAM – positive allosteric modulators of MrgX1, primary screen, HEK293 cells, Fluo-4 calcium flux. FDSS; active compounds read high. B-score at 10 µM. AID 588675, 2011. Mas-related G-protein coupled receptor member X1 (Homo sapiens), Q96LB2. 0.63% of 310,000 active;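 active means plate-corrected calcium response at least 3 library SD above typical, normal starting fluorescence, not activating the receptor alone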;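 further: compound read alongside a low EC10 to EC30 dose of BAM8-22 agonist; peak minus trough fluorescence over baseline measured at the second addition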
RGS4 act – RGS4 potentiators or activators, primary screen, cell-based, HEK293 M3R inducible RGS4, calcium flux | carbachol calcium flux Fluo4; active compounds read low | B-score at 10 µM | 0.92% of 310,000 active | AID 463111, 2010;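 active means B-score of the integrated calcium signal more than 4 SD below the library mean, with starting fluorescence not abnormally high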;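 further: negative B-score means reduced calcium response which marks RGS4 activation or potentiation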
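Also added: carbachol at ECmax as muscarinic agonist stimulus; Assay system: HEK293 cells with stable M3R and inducible RGS4; Timing: overnight RGS4 induction, 30 min dye load 37 °C, 20 min compound RT; Measured by: Fluo4-AM (2 µM) calcium-flux fluorescence, kinetic read.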
MrgX1 ag confirm – MrgX1 receptor agonists, duplicate retest, confirmation, HEK293 cells, Fluo-4 calcium flux; 78% of 600 active; Fluo-4 calcium fluorescence, FDSS; activation, % at 10 µM; shares compounds with MrgX1 agonist;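 active means calcium signal rise, corrected for plate position, at least 3 library SD high, with starting brightness within 5 such deviations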
HEK293 Ca flux – nonspecific calcium signal in parental HEK293, confirmation, counter-screen for MrgX1 antagonist project, parental HEK293 cells, Fluo-4 calcium flux | shares compounds with MrgX1 antag | 2% of 4,000 active | fluorescence ratio F(max-min)/F0 at 10 µM | Fluo-4 calcium fluorescence, FDSS;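 active means duplicate-averaged calcium fluorescence ratio at least three times the standard deviation of buffer wells, a nonspecific response in parental cells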
HEK293 Ca counter – calcium response in parental HEK293 cells, primary screen, counter-screen for MrgX1 allosteric activator project, cell-based, Fluo-4 calcium flux, duplicate | shares compounds with MrgX1 antag | Fluo-4 fluorescence ratio; active compounds read high | fluorescence ratio F(max-min)/F0 at 10 µM | 0.4% of 4,000 active | AID 624114, 2012;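 active means calcium fluorescence ratio, averaged over duplicates, at least 3 SD of the buffer-well ratio, meaning a nonspecific response in receptor-free cells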;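 further: untransfected parental HEK293 lacking MrgX1 used as counterscreen for MrgX1 allosteric activators; fluorescence change taken during the second addition on a kinetic imager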
HEK293 Ca cntr2 – calcium response in parental HEK293 cells, primary screen, counter-screen for MrgX1 agonist project, cell-based, Fluo-4 calcium flux, duplicate, agonist mode; AID 624115, 2012; 8.7% of 4,000 active; fluorescence ratio F(max-min)/F0 at 10 µM; shares compounds with MrgX1 antag; Fluo-4 calcium fluorescence (FDSS); active compounds read high;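 active means calcium fluorescence ratio at least three times the spread of buffer wells, meaning a non-specific response in parental cells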
Starred values were filed as active, the others as inactive; i = inactive; nt = not tested or not shown. Most compounds without a hit are left out; they make up all but 4.7% or so of the library.

SMILES	MrgX1 antag	KCC2 mod	RGS4 inh	MrgX1 agonist	MrgX1 PAM	RGS4 act	MrgX1 ag confirm	HEK293 Ca flux	HEK293 Ca counter	HEK293 Ca cntr2
CCCOc1ccc(C(=O)NNC(=S)NC(=O)c2cccs2)cc1	i	nt	i	110*	i	-8.6*	496%*	i	i	104*
Nc1c(N(CCC2=CCCCC2)C(=O)c2ccco2)c(=O)[nH]c(=O)n1Cc1ccccc1	i	nt	i	i	i	i	nt	nt	nt	nt
CCCn1c(N)c(N(CCOC)C(=O)c2cc(C)cc(C)c2)c(=O)[nH]c1=O	i	nt	i	i	i	i	nt	nt	nt	nt
NCC12CC3CC(C1)CC(c1ccc(Cl)cc1)(C3)C2	i	2.7	i	34*	i	-7.2*	135%*	i	i	i
Cc1sc(NC(=O)C2CCCCC2C(=O)O)c(C(N)=O)c1-c1ccc(C(C)(C)C)cc1 (centres undefined)	i	nt	i	95*	i	i	299%*	i	i	68*
Cc1sc2ncnc(N(C)C3CCCCC3)c2c1C	i	nt	i	38*	i	i	i	i	i	i
CC1(C)CC(=O)C(C(c2ccc(F)cc2)C2C(=O)CC(C)(C)CC2=O)C(=O)C1	i	0.94	i	i	i	i	nt	nt	nt	nt
COc1ccc(C(=O)NC(=S)NNC(=O)c2ccc(C)cc2)cc1	i	nt	i	149*	i	-7.3*	659%*	i	i	133*
COc1cccc(CN2CC(C(=O)NCc3ccc(C)o3)CCC2=O)c1 (centres undefined)	nt	nt	i	nt	nt	i	nt	nt	nt	nt
Cc1cc(-c2csc(N)n2)c(C)n1C	i	-0.027	i	31*	i	i	150%*	i	i	i
CCC(CC)c1nc(C#N)c(NCc2ccccc2)o1	i	-0.076	i	27*	i	i	230%*	i	i	50*
O=C(c1cnn2c(C(F)F)cc(-c3ccccc3)nc12)N1CCCCC1c1cccnc1 (centres undefined)	i	-0.36	i	i	i	i	nt	nt	nt	nt
CC(=O)[C@@]1(O)CC[C@H]2[C@@H]3CCC4=CC(=O)CC[C@]4(C)[C@H]3[C@@H](O)C[C@@]21C	i	-0.24	i	48*	i	i	i	i	i	i
CC(C)NC(=O)CSc1nnc(-c2ccc3ncccc3c2)n1C	i	1	i	i	i	i	nt	nt	nt	nt
O=C(c1ccc(OC2CCN(CCc3ccccc3)CC2)cc1)N1CCC[C@H]1CO	nt	nt	i	nt	nt	i	nt	nt	nt	nt
COc1ccc(C(=O)NC(=S)NNC(=O)[C@H]2C[C@@H]2c2ccccc2)cc1OC	i	5.8	i	67*	i	i	378%*	i	i	72*
CN(CCCC(=O)O)c1ccc(N=Nc2ccc([N+](=O)[O-])cc2)cc1	i	nt	i	i	i	i	nt	nt	nt	nt
Cc1noc(/C=C/Nc2ccc(F)cc2F)c1[N+](=O)[O-]	i	-0.08	i	i	i	i	nt	nt	nt	nt
COc1ccc(N2C(=O)C3C(C2=O)C(C(=O)c2ccc(Cl)cc2)N2CCCC32)cc1 (centres undefined)	i	-0.59	i	72*	i	i	i	i	i	i
COc1ccc(C(=O)NCCc2ccccc2)cc1OC	i	nt	i	i	i	i	nt	nt	nt	nt
O=C1COc2ccc3ccccc3c21	i	nt	i	i	i	i	nt	nt	nt	nt
COc1ccccc1N1CC(C(=O)OCC(=O)Nc2c(C)cccc2C)CC1=O (centres undefined)	i	nt	i	i	i	i	nt	nt	nt	nt
Cc1ccc(C(=O)NCCNC(=O)c2ccc(F)cc2)cn1	i	nt	i	i	i	i	nt	nt	nt	nt
COc1ccc(C(=O)NNC(=S)NC(=O)c2ccco2)cc1	i	10*	i	84*	i	i	486%*	i	i	86*
CCOc1cc2[nH]c(=S)n(CCN3CCCCC3CC)c(=O)c2cc1OCC (centres undefined)	i	0.68	i	i	i	i	nt	nt	nt	nt
SMILES	MrgX1 antag	KCC2 mod	RGS4 inh	MrgX1 agonist	MrgX1 PAM	RGS4 act	MrgX1 ag confirm	HEK293 Ca flux	HEK293 Ca counter	HEK293 Ca cntr2
CC(Oc1ccccc1F)C(=O)NNC(=O)CC(C)c1ccccc1 (centres undefined)	i	nt	i	i	i	i	nt	nt	nt	nt
c1ccc2c(c1)NC1(CCCC1)n1c-2nc2ccccc21	i	nt	i	29*	i	i	144%*	i	i	i
COc1ccc(S(=O)(=O)Nc2c(O)ccc3ccccc23)cc1OC	i	nt	i	27*	i	i	i	i	i	i
CC1CCC(C(=O)c2c(O)c3ccccc3oc2=O)CC1 (centres undefined)	i	0.81	i	69*	i	i	282%*	i	i	84*
CN(C)CCOC1c2ccccc2CCc2ccc3ccccc3c21 (centres undefined)	i	nt	i	57*	i	i	142%*	i	i	i
Cn1c2c(c(=O)n(C)c1=O)[C@@]1(C(=O)Nc3ccccc31)C(C#N)=C(N)O2	i	-0.14	i	41*	i	i	173%*	i	i	i
CCn1c(SCC(=O)c2ccc(Br)cc2)nnc1C(C)NC(=O)Cc1ccc(OC)cc1 (centres undefined)	i	nt	i	i	i	i	nt	nt	nt	nt
